Only some compounds are listed: those with a hit (about 1.8% of all), similar ones and a draw of the others.
eIF4E 4G PPI = eIF4E–eIF4G protein interaction inhibitors, primary screen, biochemical, uHTS, TR-FRET, eIF4GI fragment. TR-FRET eIF4E-eIF4GI(517-606) binding, 2 h. inhibition, % at 21.7 µM. 220,000 tested, 0.37% active. AID 782, 2007;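 active means inhibition above about 30%, limit read from the data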
eIF4H FP inh = human eIF4H binding inhibitors, primary screen, translation initiation inhibitor project, biochemical, uHTS, fluorescence polarization; inhibition, % at 35 µM; eIF4H fluorescence polarization binding assay; Eukaryotic translation initiation factor 4H (Homo sapiens), Q15056; 290,000 tested, 0.94% active; AID 2012, 2009;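 further: calls also rest on retests at 20 µM and on dose response follow-up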
PABP1 MLLE inh = inhibitors of PABP1 MLLE–PAM2 peptide binding, primary screen, biochemical, fluorescence polarization, FITC-PAM2, GST-MLLE. inhibition, % at 20 µM. 360,000 tested, 0.36% active. AID 588489, 2011; in the data active means inhibition above about 35%, passing the limit was not always enough
Target sequence (P11940 whole entry, looked up): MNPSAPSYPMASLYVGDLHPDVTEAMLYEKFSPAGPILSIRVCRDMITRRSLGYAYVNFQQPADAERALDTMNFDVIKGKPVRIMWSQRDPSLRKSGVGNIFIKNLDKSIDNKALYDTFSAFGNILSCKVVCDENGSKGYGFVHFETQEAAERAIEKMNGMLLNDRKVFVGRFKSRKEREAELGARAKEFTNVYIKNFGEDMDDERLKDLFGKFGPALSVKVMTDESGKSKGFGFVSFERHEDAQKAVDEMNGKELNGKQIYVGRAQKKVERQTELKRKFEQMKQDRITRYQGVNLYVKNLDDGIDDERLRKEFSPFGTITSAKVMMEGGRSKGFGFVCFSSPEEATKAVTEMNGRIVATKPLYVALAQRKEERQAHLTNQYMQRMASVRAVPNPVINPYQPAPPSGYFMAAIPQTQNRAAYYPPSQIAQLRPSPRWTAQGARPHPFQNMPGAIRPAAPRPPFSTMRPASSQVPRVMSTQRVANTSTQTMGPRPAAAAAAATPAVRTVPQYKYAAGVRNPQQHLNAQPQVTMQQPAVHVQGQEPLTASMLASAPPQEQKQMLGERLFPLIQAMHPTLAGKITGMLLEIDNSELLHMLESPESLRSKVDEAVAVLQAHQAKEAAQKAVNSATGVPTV
SUMO HTRF inh = inhibitors of in vitro SUMOylation cascade, primary screen, biochemical, HTRF, uHTS | SUMO-conjugating enzyme UBC9 (Homo sapiens), P63279 | HTRF SUMOylation assay, SAE1/SAE2 + UBC9 | inhibition, % at 35 µM | 290,000 tested, 0.36% active | AID 2006, 2009; in the data active means inhibition above about 50%, passing the limit was not always enough; inconclusive means no clear call, values can overlap the other calls
PABP polyA inh = PABP poly(A) RNA binding inhibitors, primary screen, biochemical, fluorescence polarization, uHTS; Polyadenylate-binding protein 1 (Homo sapiens), P11940; calls only at 35 µM; 290,000 tested, 1% active; AID 2014, 2009;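 further: calls also rest on retests at 20 µM and on dose response follow-up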
HCV core dimer = inhibitors of HCV core protein dimerization, primary screen, biochemical, TR-FRET, high-throughput | TR-FRET GST/Flag-core106 dimerization, 1536-well | inhibition, % at 5 µM | 300,000 tested, 0.33% active;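 active means inhibition above the mean of all tested compounds plus 3 SD, set per screening campaign, cut at about 45% in these data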
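Test system: GST/Flag-tagged HCV core106 proteins; Medium: KF-containing HEPES buffer, pH 7.45, DTT, CHAPS, BSA; Times: compound-protein-antibody incubation 4 h at 22.5 °C; Detection: TR-FRET 671 and 617 nm emission; Benchmarks: wells lacking GST-core106 and wells with excess unlabelled core106.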
Each line names hits and unclear results; the compound was inactive in the other large screens; [ ] = dose if it differs, or a comment. Unless noted, how the calls were made is not given here.

CC(C)NC(=O)c1cccc2c1-c1ccccc1C2=O	none (no result: eIF4E 4G PPI)
Cc1cc(C)nc(/N=C(\N)Nc2ccc(OCCC(C)C)cc2)n1	none (no result: eIF4E 4G PPI)
Cc1cc(C(=O)CSc2nnc(N)s2)c(C)n1Cc1cccs1	PABP polyA inh active
CC(=O)Nc1ccc(S(=O)(=O)Oc2cccc(/C=C3\SC(N)=NC3=O)c2)cc1	SUMO HTRF inh 50
CC(C)Nc1nc(Nc2ccc(F)cc2)c2sccc2n1	none (no result: eIF4E 4G PPI, eIF4H FP inh, SUMO HTRF inh, PABP polyA inh, HCV core dimer)
O=C(N/N=C/C=C/c1ccco1)c1cnccn1	none
O=C(CN1CCOCC1)NN=C1CCCCCCCCCCC1	eIF4H FP inh active, PABP polyA inh active
O=C(CCc1nnc(CCCc2ccccc2)o1)NCCN1CCOC1=O	none
COC1=C/C(=C/c2c(O)c(C#N)c3ccccn23)C=CC1=O	PABP polyA inh active
O=C(Cn1c2ccccc2c(=O)c2ccccc21)Nc1ccccc1F	none
CC(=O)Nc1ccc(C)c(NS(=O)(=O)c2cccc(C(F)(F)F)c2)c1	none
Cc1ccc2cc(CN(Cc3ccc4c(c3)OCO4)Cc3nnnn3Cc3ccco3)c(=O)[nH]c2c1C	none
CC(=O)Nc1ccc(NC(=O)CC(NC(=O)c2ccccc2)c2ccccc2)cc1 (stereo not drawn)	none (no result: eIF4E 4G PPI)
Cc1cc(C(=O)CSc2nnc(-c3ccc(OC(F)F)cc3)o2)c(C)n1Cc1cccs1	eIF4H FP inh 57, PABP polyA inh active
Cc1ccc(Cl)cc1N1CCN(C(=O)CN(c2ccccc2)S(=O)(=O)N(C)C)CC1	eIF4H FP inh 61.8
Cc1cccc(N(CC(=O)NC2CCCCC2)C(=O)CCCC(=O)Nc2ccccn2)c1	none
N#CCCN(CCC#N)S(=O)(=O)c1ccc(C(=O)Nc2nnc(C3=COCCO3)o2)cc1	eIF4H FP inh 82, PABP polyA inh active
Cc1ccc(-c2nc3ccccc3o2)cc1NC(=O)c1ccc2c(c1)OCO2	SUMO HTRF inh 58
CN(C)c1cccc(CNC(=O)c2ccc3nc([C@@H]4O[C@H](CO)[C@H](O)[C@H](O)[C@H]4O)[nH]c3c2)c1	none (no result: eIF4E 4G PPI, eIF4H FP inh, SUMO HTRF inh, PABP polyA inh, HCV core dimer)
Cn1c(=O)c2c(-c3ccccc3)n(-c3ccc(N)cc3)cc2n(C)c1=O	PABP1 MLLE inh 57 (no result: eIF4E 4G PPI, eIF4H FP inh, SUMO HTRF inh, PABP polyA inh, HCV core dimer)
Cc1ccc(C(C(=O)NC2CCCC2)N(CCCO)C(=O)Cn2nnc(-c3ccc(C)o3)n2)cc1 (stereo not drawn)	none (no result: eIF4E 4G PPI)
CCOC(=O)c1cc(C)sc1/N=C/C1=C(O)CCCC1=O	eIF4H FP inh 54.7, PABP polyA inh active
COc1ccc(-c2c(C3=CCCCC3)oc3ccc(-c4ccc5c(c4)OCO5)cc23)cn1	none (no result: eIF4E 4G PPI, eIF4H FP inh, SUMO HTRF inh, PABP polyA inh)
COc1ccc(C(=O)NC(=S)Nc2nc(C)c(C(=O)N(C)C)s2)cc1	PABP1 MLLE inh 44.5
CCCCCn1c(N)c(-c2nc3ccccc3o2)c2c([N+](=O)[O-])nn(C)c(=O)c21	eIF4H FP inh 74
Cc1ccc(S(=O)(=O)/C(C#N)=C/c2c(N3CCN(C)CC3)nc3c(C)cccn3c2=O)cc1	eIF4H FP inh 52
O=C(N/N=C\C=C\c1ccco1)c1cncc(Br)c1	eIF4H FP inh 66, PABP polyA inh active
CSc1nc(=S)c2[nH]c(=S)[nH]c2[nH]1	eIF4H FP inh 92.3, PABP polyA inh active (no result: HCV core dimer)
COc1cc(/C=C/C(=O)Nc2nnc(C(C)(C)C)s2)cc(OC)c1OC	PABP1 MLLE inh 41
COc1cc(CN2CCN(CCCc3ccccc3)C(CCO)C2)cc(OC)c1O (stereo not drawn)	none (no result: eIF4E 4G PPI)
Cc1ccc2nc(Nc3ccc(Cl)cc3)c3nncn3c2c1	none (no result: eIF4E 4G PPI)
COc1ccc(OCC(=O)Nc2nnc(S(=O)(=O)N3CCCCCC3)s2)cc1	none (no result: eIF4E 4G PPI)
O=C1c2c(O)cccc2Cc2cccc(O)c21	PABP1 MLLE inh 46, HCV core dimer 59 (no result: eIF4E 4G PPI, eIF4H FP inh, SUMO HTRF inh, PABP polyA inh)
O=C(CCSc1ccccc1)NC1CCCCCC1	PABP polyA inh active
Cn1c(C(=O)N2CCOCC2)cc2c(=O)n3ccccc3nc21	SUMO HTRF inh inconclusive (no result: eIF4E 4G PPI)
CCc1noc(C)c1C(=O)Nc1sc(C(=O)N(C)C)c(C)c1C#N	none (no result: eIF4E 4G PPI)
Cc1cccc2cc(CN(CCN3CCOCC3)C(=O)Nc3ccccc3F)c(=O)[nH]c12	eIF4H FP inh 81, PABP polyA inh active
O=C(NCc1cccc(C(F)(F)F)c1)c1[nH]c(C(F)(F)F)nc1-c1ccccc1	none (no result: eIF4E 4G PPI, eIF4H FP inh, SUMO HTRF inh, PABP polyA inh, HCV core dimer)
CCOc1ccc(NC(=O)COC(=O)CN2CCCCCC2=O)cc1	none (no result: eIF4E 4G PPI, eIF4H FP inh, SUMO HTRF inh, PABP polyA inh, HCV core dimer)
O=C(NNC(=O)c1c(O)c2ccccc2[nH]c1=O)c1ccccc1Br	none (no result: eIF4E 4G PPI)
COc1ccc(C(=O)C[n+]2cccc3cc(OC)ccc32)cc1	none (no result: eIF4E 4G PPI)
COc1ccc(OC)c(NC(=O)c2cccc(N3C(=O)C4C5C=CC(C6CC56)C4C3=O)c2)c1 (stereo not drawn)	none (no result: eIF4E 4G PPI, eIF4H FP inh, SUMO HTRF inh, PABP polyA inh)
COc1c2ccoc2nc2c(OC)c(OC[C@@H](O)C(C)(C)O)ccc12	none (no result: eIF4E 4G PPI, eIF4H FP inh, SUMO HTRF inh, PABP polyA inh)
CCOC(=O)C1CCN(C(=O)COC(=O)c2ccccc2C(=O)c2ccc(Cl)cc2)CC1	none (no result: eIF4E 4G PPI, eIF4H FP inh, SUMO HTRF inh, PABP polyA inh)
O=S1(=O)CCO[C@H]2Cc3ccccc3[C@H]2N1Cc1ccc(F)cc1	none (no result: eIF4E 4G PPI)
CC(C)C12CN3CC(C(C)C)(CN(C1)C3c1ccc([N+](=O)[O-])o1)C2=O (stereo not drawn)	none
CN(C)c1ccnc2c[cH-]cc12.[Fe].c1ccc(-[c-]2[c-](-c3ccccc3)[c-](-c3ccccc3)[c-](-c3ccccc3)[c-]2-c2ccccc2)cc1 (stereo not drawn)	eIF4E 4G PPI 40.6
CC(C)c1ccc(C(=O)NCc2ccc(Cl)cc2)cc1	eIF4E 4G PPI 31[fluorescence artefact?]
COc1ccc(C(=O)C[n+]2ccc3ccccc3c2C)cc1	eIF4H FP inh 91, PABP polyA inh active
Cc1ccc2cc(CN(CCN3CCOCC3)Cc3nnnn3Cc3ccco3)c(=O)[nH]c2c1C	eIF4H FP inh 86, PABP polyA inh active (no result: HCV core dimer)
CC(C)CC(=O)Nc1c2c(nn1-c1cccc(Cl)c1)CS(=O)C2 (stereo not drawn)	none (no result: eIF4E 4G PPI)
O=c1cc(CSc2nnc(NC3CCCCC3)s2)nc2sccn12	none
Cc1[nH]c2ccccc2c1C1=NNC(=Nc2ccc(F)cc2)SC1	eIF4H FP inh active, PABP polyA inh active
C=CCc1cccc(C=Nc2cc(Br)ccc2O)c1O	eIF4H FP inh 78

Compound activity from PubChem.
